Assays:
[1] = system: Mycobacterium tuberculosis; assay: Antibacterial activity against Mycobacterium tuberculosis H37Rv ATCC 25618 measured at 24 hrs interval by BACTEC radiometric method; assay type: functional
Procedure, shortened: (§1)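 H37Rv grown in 7H9 with ADC to about 0.16 A600 (one McFarland), inoculated into BACTEC vials and incubated at 37 °C to GI 500 (±50). This primary culture was then dosed with filter-sterilised compound at 10 μM in DMSO (final DMSO 2.5%) and held at 37 °C. Growth was read every 24 h as radiometric CO₂ growth index against controls.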

[2] = system: Mycobacterium tuberculosis; assay: Antibacterial activity against Mycobacterium tuberculosis H37Rv ATCC 25618 assessed as growth inhibition at 10 uM measured at 24 hrs interval by BACTEC radiometric method relative to control; assay type: functional; conditions: for inhibition of growth at 10 µM: Mycobacterium tuberculosis, H37Rv ATCC 25618, 24 h, read-out: GI; procedure, shortened: as §1
Plasmodium falciparum = assay: Antiplasmodial activity against chloroquine-sensitive Plasmodium falciparum NF54 by lactate dehydrogenase assay; assay type: functional, organism-based
Procedure, shortened: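 Asexual erythrocyte-stage P. falciparum kept in continuous in vitro culture (modified Trager–Jensen). Activity quantified by parasite lactate dehydrogenase assay (modified Makler method). Triplicate wells, on one or two separate occasions. IC50 from full dose–response curves by nonlinear curve fitting. Chloroquine run as internal standard to monitor conditions.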

[3] = Mycobacterium tuberculosis, H37Rv ATCC 25618, 24 h, read-out: MIC99

| Structure (SMILES) | MIC99 [1, 3] [µM] | inhibition of growth at 10 µM [2] [%] | IC50 (Plasmodium falciparum) | also measured |
| --- | --- | --- | --- | --- |
| CN(C)Cc1ccc(CCCc2ccccc2)cc1O.Cl |  |  |  | MIC99 [1]: >10 µM; growth inhibition (GI) [2]: 36% |
| CN(C)Cc1cc(CCCc2ccccc2)cc(CN(C)C)c1O.Cl.Cl |  |  |  | MIC99 [1]: >10 µM; growth inhibition (GI) [2]: 33% |
| Oc1cccc(CCCc2ccccc2)c1 | > 10 | 94 | Not Active |  |
| NS(=O)(=O)c1ccc(NCc2cc(CCCc3ccccc3)cc(CNc3ccc(S(N)(=O)=O)cc3)c2O)cc1 | > 10 | 0 |  |  |
| NS(=O)(=O)c1ccc(NCc2ccc(CCCc3ccccc3)cc2O)cc1 | > 10 | 14 | Not Active |  |
| Cc1cc(NS(=O)(=O)c2ccc(N)cc2)no1 [SULFAMETHOXAZOLE] |  |  | Not Active |  |
| Nc1ccc(S(N)(=O)=O)cc1 [SULFANILAMIDE] | > 10 | 0 | Not Active |  |
| Oc1ccc(CCCc2ccccc2)cc1 | > 10 | 96 |  |  |
| COc1ncnc(NS(=O)(=O)c2ccc(N)cc2)c1OC [SULFADOXINE] |  |  | Not Active |  |
| CN(C)Cc1cc(CCCc2ccccc2)cc(CN(C)C)c1O | > 10 | 42 |  |  |
| CN(C)Cc1ccc(CCCc2ccccc2)cc1O | > 10 |  |  | growth inhibition (GI) [2]: 74% |
| C[C@H]1[C@H](OC(=O)CCC(=O)O)O[C@@H]2O[C@@]3(C)CC[C@H]4[C@H](C)CC[C@@H]1[C@@]24OO3 [ARTESUNATE] |  |  |  | IC50 (Plasmodium falciparum; Plasmodium falciparum, NF54, read-out: IC50): < 5.2 µM |

Reference: ChEMBL document CHEMBL4130614, “Synthesis and Bioactivity of Reduced Chalcones Containing Sulfonamide Side Chains” (J Nat Prod, 2018)
